Screening data deposited in PubChem BioAssay by several laboratories.
CHOP inhibitor = CHOP inhibition in unfolded protein response | CHO-K1 CHOP-promoter luciferase, tunicamycin-induced, 15-18 h | inhibition, % at 10 µM | hit rate 3.8% among 220,000 | AID 2732;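 active means compounds that reduced the stress-induced luciferase reporter signal by more than about 70% of percent inhibition, limit read from the data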
697 NFkB inh = lowers PMA/ionomycin-induced NF-kB signal in 697 B cells; 697 B-cell NF-kB luciferase reporter, 16 h; inhibition, % at 4 µM; hit rate 0.33% among 330,000; AID 435022; in the data active means inhibition above about 35%
Jurkat NFkB inh = lowers PMA/ionomycin-induced NF-kB signal in Jurkat cells | inhibition, % at 4 µM | PMA/ionomycin-induced NF-kB luciferase reporter, luminescence | hit rate 0.53% among 330,000; in the data active means inhibition above about 50%
UPR CHOP act = activators of apoptotic arm of unfolded protein response (CHOP). AID 449763. hit rate 0.34% among 330,000. activation, % at 10 µM. CHO-CHOP luciferase reporter, UPR activation, luminescence; percent of tunicamycin response over DMSO baseline;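 active means at 10 µM dose, activation of 40% or more, normalized to positive control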
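Material: CHO-CHOP cells, stable luciferase reporter of PERK-eIF2a-CHOP signalling; quantity: 500 reporter cells seeded per well; buffer or medium: F12 medium containing 10% fetal bovine serum; compound: one dose, 10 µM in 0.5% DMSO; incubation: 6 h compound treatment, 37 °C; measured by: Steady-Glo luciferase luminescence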
XBP1 UPR activ = adaptive UPR (XBP1) activation | CHO-XBP1 luciferase reporter, IRE1-XBP1 UPR activation, luminescence; percent of tunicamycin response, DMSO as zero | activation, % at 20 µM | hit rate 0.33% among 330,000 | AID 463104;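 active means versus positive control, 20 µM dose yields 30% or more activation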
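Assay system: CHO-XBP1 luciferase reporter cells; Schedule: 6 h treatment, 37 °C; Detection: glow luminescence from Steady-Glo reagent; Benchmarks: high control tunicamycin 10 µg/mL final, low control DMSO vehicle only.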
697 NFkB conf = lowers PMA/ionomycin-induced NF-kB signal in 697 B cells; shares compounds with 697 NFkB inh; 697 B-cell NF-kB luciferase, 16 h; inhibition, % at 4 µM; hit rate 35% among 2,000; in the data active means inhibition mostly above about 28%, no sharp cut-off; inactive means mostly below about 22%
Of the large screens only hits and unclear results are named; the others gave an inactive call (follow-up assays come after a bar, where shown). This is one part of a sample in which hits are shown more often than they occur.

COc1ccccc1NC(=O)CSc1nnnn1C1CCCCC1	none (no result: CHOP inhibitor)
Cc1ccc(CSc2cc(C)[nH]c(=O)n2)cc1	none (no result: CHOP inhibitor)
COc1ccc(OCc2cccc(C(=O)Nc3cc(C)on3)c2)cc1	697 NFkB inh 91 | 697 NFkB conf 77
Cc1cccc(NC(=O)c2ccc(COc3cccc4ccccc34)o2)n1	none
CN(C)c1ccc(/C=C(\C#N)c2ccccn2)cc1	none | 697 NFkB conf inactive
COc1ccc(C(=O)Nc2nnc(Cc3cccs3)s2)cc1OC	697 NFkB inh 36 | 697 NFkB conf 37
O=C(O)c1ccccc1N=Cc1c(O)n(-c2nccs2)c(=O)c2ccccc12	697 NFkB inh 42 | 697 NFkB conf inactive
N=C1C(c2nc3ccccc3s2)=C(O)CN1C1CCCCC1	none | 697 NFkB conf inactive
CC(C)Cc1nnc(NC(=O)c2ccc3c(c2)OCCO3)s1	none (no result: CHOP inhibitor) | 697 NFkB conf inactive
CCCCCN1CSC(=S)N(Cc2ccccc2)C1	none
CCOC(=O)c1ccc(NC(=O)c2nc[nH]c2C(=O)N[C@@H](CC(C)C)C(=O)OC(C)(C)C)cc1	none
O=c1[nH]c(=O)n([C@H]2C[C@H](O)[C@@H](CO)O2)cc1C(F)(F)F	697 NFkB inh 48 | 697 NFkB conf 58
O=C(Nc1nc2ccccc2n1CCN1CCOCC1)c1ccc(COc2ccccc2Br)o1	none
O=C(Cn1c(-c2ccccc2)c[n+]2ccsc12)c1ccc([N+](=O)[O-])cc1	none
Cc1cc(N2CCC(C)CC2)n2ncc(-c3ccccc3)c2n1	none | 697 NFkB conf inactive
COc1ccc(NS(=O)(=O)c2cc(NC(=O)c3cc(=O)c4ccccc4o3)ccc2OC)cc1	697 NFkB inh 38 | 697 NFkB conf 33
Cc1cc(NC(=O)c2ccccc2)nc2c1c(=O)oc1ccccc12	697 NFkB inh 35 | 697 NFkB conf inactive
O=C(C[n+]1ccccc1)Nc1nc2ccccc2s1	none
COc1ccc(-c2nsc3c(N4CCCC4)ncnc23)cc1	CHOP inhibitor 90 | 697 NFkB conf inactive
Cc1cc(C(F)(F)F)c2c(=O)[nH]c(=O)n(Cc3ccccc3)c2n1	none
O=C(Nc1nc2c(F)cccc2s1)c1ccco1	none (no result: CHOP inhibitor)
O=C(O)C1CCN(C(=O)COc2ccc3c4c(c(=O)oc3c2)CCCC4)CC1	697 NFkB inh 38 (no result: CHOP inhibitor) | 697 NFkB conf inactive
C/C(=N\N=C(/N)SC1CC(=O)N(c2ccccc2)C1=O)c1cccs1 (configuration not stated)	none
COc1ccccc1OCCCCN1CCN(c2ccccc2OC)CC1	none
CC(=O)N=c1sccn1CC(=O)c1ccc([N+](=O)[O-])cc1	697 NFkB inh 36 | 697 NFkB conf inactive
O=C(O)c1ccc(-c2noc(-c3ccc(F)cc3)n2)cc1	none (no result: CHOP inhibitor) | 697 NFkB conf inactive
C[N+]1=C(/C=C/Nc2ccccc2Cl)C(C)(C)c2ccccc21	none
CCCNC(=O)COc1ccc(-c2nn(C)c(=O)c3ccccc23)cc1	none (no result: CHOP inhibitor)
CN(C)c1ccc(/C=N/N2C(=S)SC(C)(C)C2N(O)C(=O)Nc2ccc([N+](=O)[O-])cc2)cc1 (configuration not stated)	none
Cc1c(CCC(=O)N[C@@H](C)C(=O)O)c(=O)oc2cc3oc4c(c3cc12)CCCC4	697 NFkB inh 41 (no result: CHOP inhibitor) | 697 NFkB conf inactive
Cc1nc(-c2ccccc2)cc(N2CCCC2)n1	none
Cc1ccc(S(=O)(=O)NCc2ccccc2)cc1C(=O)NC(C)c1ccc(S(N)(=O)=O)cc1 (configuration not stated)	none (no result: CHOP inhibitor)
CC(C)C(=O)Nc1ccc(NC(=O)c2ccc3c(c2)OCO3)cc1	697 NFkB inh 50 (no result: CHOP inhibitor) | 697 NFkB conf 43
O=C(NCc1ccccc1)C1CCN(S(=O)(=O)N2CCCCCC2)CC1	none
CCSCCOC(=O)C1=C(C)NC2=C(C(=O)CCC2)C1c1coc2ccccc2c1=O (configuration not stated)	697 NFkB inh 36 | 697 NFkB conf inactive
CN1CCN(C(=O)c2ccccc2NS(=O)(=O)c2ccc(F)cc2)CC1	none (no result: CHOP inhibitor)
Cc1[nH]c2ccccc2c1C(=O)CN1C(=O)NC2(CC(C)CC(C)(C)C2)C1=O (configuration not stated)	697 NFkB inh 38 | 697 NFkB conf 49
COc1cccc(-c2nc(N3CCCCC3)c3ccccc3n2)c1O	none (no result: CHOP inhibitor)
O=C(N/N=C/c1cc2ccccc2[nH]1)c1ccccc1Cl	none
COc1ccc(OCc2cccc(C(=O)NN)c2)cc1	CHOP inhibitor 72, 697 NFkB inh 68 | 697 NFkB conf 29
O=C(Cc1ccc(NS(=O)(=O)c2cccc(C(F)(F)F)c2)cc1)NCCN1CCOCC1	none (no result: CHOP inhibitor)
CCOC(=O)c1c(-c2ccccc2)oc2cc(CN(C)C)c(O)c(CN(C)C)c12	none (no result: CHOP inhibitor)
Cn1c(CS(=O)Cc2c(Cl)cccc2Cl)nnc1SCc1ccc(Cl)cc1 (configuration not stated)	none
COc1ccc(S(=O)(=O)Nc2cc3c(C(C)=O)c(C)oc3c3ccccc23)cc1	697 NFkB inh 41 (no result: CHOP inhibitor) | 697 NFkB conf 32
O=C(NC(=O)N1CCN(C(c2ccccc2)c2ccccc2)CC1)c1ccccc1	697 NFkB inh 36 | 697 NFkB conf inactive
Clc1ccc(-c2nc3nc4ccccc4nc3n2Cc2ccco2)cc1	none | 697 NFkB conf inactive
CCn1c(SCC(=O)NNC(=O)c2ccc(C)cc2)nnc1C1CC1	none (no result: CHOP inhibitor)
CCOc1ccc(OCc2cccc(C(=O)N/N=C/c3cccnc3)c2)cc1	697 NFkB inh 67 | 697 NFkB conf 52
Cc1ccc(NC(=O)c2cc(C)n(-c3cccc(C)c3)c2C)cc1	none
COc1ccc(-c2ccc(F)cc2)cc1[C@H]1[C@H]2C=CC[C@@H](C)[C@@H]2C(=O)N1Cc1ccccc1	697 NFkB inh 40 | 697 NFkB conf 46
CC1CCCN(Cc2c(O)ccc3c(=O)c(-c4nc5ccccc5s4)c(N)oc23)C1 (configuration not stated)	none
CCO[C@@H]1OC(C(=O)N2CCN(C)CC2)=C[C@H](c2coc3ccccc3c2=O)[C@H]1CCCO	none
CCOC(=O)c1cn[nH]c1NC(=S)Nc1ccc(OC)cc1	none | 697 NFkB conf inactive
O=C(CSc1ccc(Br)cc1)N1CCN(S(=O)(=O)c2ccccc2)CC1	none (no result: CHOP inhibitor)
Cc1nc(Nc2ccc(C(=O)O)cc2)sc1-c1ccccc1	none | 697 NFkB conf inactive
Cc1cc(C(=O)NCC23CC4CC(CC(C4)C2)C3)c(C)o1	none
Cc1ccc(C(=O)N2CCCC(c3ccc(Cl)cc3)=N2)cc1	697 NFkB inh 42 | 697 NFkB conf 39
